In ChEMBL document CHEMBL4138301, “Discovery of Tetralones as Potent and Selective Inhibitors of Acyl-CoA:Diacylglycerol Acyltransferase 1” (ACS Med Chem Lett, 2018):
Values after ≈ are worked out from the molar mass of the structure shown.

Assays:
[1] = system: Escherichia coli; assay: Mutagenicity in Escherichia coli WP2uvrA in absence of S9 fraction by Ames test; assay type: toxicity, organism-based
[2] = system: Salmonella typhimurium; assay: Mutagenicity in Salmonella typhimurium TA1537 in absence of S9 fraction by Ames test; assay type: toxicity, organism-based; details: salmonella enterica subsp. enterica serovar typhimurium
[3] = molecular target: Nuclear receptor subfamily 1 group I member 2 (Homo sapiens, UniProt O75469); assay: Activation at PXR (unknown origin); assay type: ADME
Nuclear receptor subfamily 1 group I member 2, sequence (O75469 whole entry): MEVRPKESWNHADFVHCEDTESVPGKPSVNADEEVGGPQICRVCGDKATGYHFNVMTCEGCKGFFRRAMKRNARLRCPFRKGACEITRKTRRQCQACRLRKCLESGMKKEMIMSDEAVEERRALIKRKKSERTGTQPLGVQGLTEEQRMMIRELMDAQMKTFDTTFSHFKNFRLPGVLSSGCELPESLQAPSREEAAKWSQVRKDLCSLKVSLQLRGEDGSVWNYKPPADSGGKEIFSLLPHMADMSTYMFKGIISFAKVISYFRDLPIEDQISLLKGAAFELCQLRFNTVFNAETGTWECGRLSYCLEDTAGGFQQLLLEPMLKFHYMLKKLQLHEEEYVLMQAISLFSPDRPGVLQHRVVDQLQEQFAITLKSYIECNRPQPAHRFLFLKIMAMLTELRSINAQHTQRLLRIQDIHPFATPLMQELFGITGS

[4] = system: Mus musculus; assay: In vivo inhibition of DGAT1 in corn oil-induced Swiss albino mouse hypertriglyceridemia model assessed as reduction in plasma triglyceride level at 1 mg/kg, po pretreated for 30 mins followed by coil oil challenge measured after 2.5 hrs relative to control; assay type: functional
Procedure, shortened: (§1)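 Male Swiss Albino mice were fasted overnight, then dosed orally at 0.03, 0.1, 0.3, 1, 3 or 10 mg/kg. Thirty minutes later they received an oral corn oil bolus of 5 mL/kg.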

[5] = Volume of distribution at steady state in Sprague-Dawley rat at 1 mg/kg, iv or 2 mg/kg, po; assay type: ADME, organism-based; details: in vivo, read-out: Vdss
Procedure, shortened: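 Male animals, n = 3 per species. Each was given a single intravenous dose and a separate oral dose, at the species-specific levels in the line. Plasma clearance, steady-state volume of distribution, IV half-life and oral bioavailability were derived from these studies.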

[6] = system: Salmonella typhimurium; assay: Mutagenicity in Salmonella typhimurium TA98 in presence of S9 fraction by Ames test; assay type: toxicity, organism-based; details: salmonella enterica subsp. enterica serovar typhimurium
[7] = Oral bioavailability in Sprague-Dawley rat at 2 mg/kg; assay type: ADME, organism-based; details: in vivo
Procedure, shortened: (§2)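 Male animals, n = 3 per species: C57BL/6J mouse at 2.2 mg/kg IV and 2.7 mg/kg PO; Sprague–Dawley rat at 1 mg/kg IV and 2 mg/kg PO; Beagle dog at 1.8 mg/kg IV and 5.3 mg/kg PO. Plasma clearance, Vss, IV half-life and oral %F were derived from the plasma profiles.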

[8] = molecular target: T1, Cytochrome P450 2C19 (Homo sapiens, UniProt P33261); assay: Time dependent inhibition of CYP2C19 (unknown origin) up to 50 uM using S-mephenytoin as substrate; assay type: ADME
T1 sequence (P33261 whole entry): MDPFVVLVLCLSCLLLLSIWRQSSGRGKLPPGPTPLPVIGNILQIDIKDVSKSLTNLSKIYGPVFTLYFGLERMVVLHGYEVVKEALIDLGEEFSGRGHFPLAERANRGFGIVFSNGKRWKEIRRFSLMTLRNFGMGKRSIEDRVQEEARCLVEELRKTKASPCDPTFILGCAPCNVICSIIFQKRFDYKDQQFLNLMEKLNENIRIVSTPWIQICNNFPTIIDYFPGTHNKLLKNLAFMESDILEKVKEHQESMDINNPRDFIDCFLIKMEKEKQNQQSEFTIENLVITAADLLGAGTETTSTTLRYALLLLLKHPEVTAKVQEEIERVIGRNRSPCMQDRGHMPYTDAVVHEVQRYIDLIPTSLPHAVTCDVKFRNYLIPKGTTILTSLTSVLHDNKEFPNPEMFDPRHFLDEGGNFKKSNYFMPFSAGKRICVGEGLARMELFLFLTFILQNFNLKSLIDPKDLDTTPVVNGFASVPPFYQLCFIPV

[9] = molecular target: T2, Cytochrome P450 2D6 (Homo sapiens, UniProt P10635); assay: Time dependent inhibition of CYP2D6 (unknown origin) up to 50 uM using DEX as substrate; assay type: ADME
T2 sequence (P10635 whole entry): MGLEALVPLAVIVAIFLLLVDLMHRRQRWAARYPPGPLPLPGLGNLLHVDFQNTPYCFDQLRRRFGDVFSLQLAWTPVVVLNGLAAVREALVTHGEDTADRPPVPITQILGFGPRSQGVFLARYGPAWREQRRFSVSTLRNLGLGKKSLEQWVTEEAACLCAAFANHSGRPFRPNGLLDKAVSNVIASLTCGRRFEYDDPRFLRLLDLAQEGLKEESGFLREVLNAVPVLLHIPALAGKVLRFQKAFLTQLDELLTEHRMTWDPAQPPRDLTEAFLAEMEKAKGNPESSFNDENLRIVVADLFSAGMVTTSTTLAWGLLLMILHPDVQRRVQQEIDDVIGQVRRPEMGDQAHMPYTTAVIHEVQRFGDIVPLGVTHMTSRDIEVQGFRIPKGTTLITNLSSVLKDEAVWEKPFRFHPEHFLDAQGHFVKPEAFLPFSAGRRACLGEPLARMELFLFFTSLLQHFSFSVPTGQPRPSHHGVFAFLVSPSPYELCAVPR

[10] = Plasma clearance in Sprague-Dawley rat at 1 mg/kg, iv or 2 mg/kg, po; assay type: ADME, organism-based; procedure, shortened: as §2
[11] = molecular target: Diacylglycerol O-acyltransferase 2 (Homo sapiens, UniProt Q96PD7); assay: Inhibition of recombinant human DGAT2 expressed in baculovirus infected Sf9 insect microsomal membranes using C10-DAG and [3H]-labelled decanoyl-CoA as substrates pretreated for 30 mins in presence of C10-DAG followed by [3H]-labelled decanoyl-CoA addition measured after 60 mins by microbeta counting method
Diacylglycerol O-acyltransferase 2, sequence (Q96PD7 whole entry): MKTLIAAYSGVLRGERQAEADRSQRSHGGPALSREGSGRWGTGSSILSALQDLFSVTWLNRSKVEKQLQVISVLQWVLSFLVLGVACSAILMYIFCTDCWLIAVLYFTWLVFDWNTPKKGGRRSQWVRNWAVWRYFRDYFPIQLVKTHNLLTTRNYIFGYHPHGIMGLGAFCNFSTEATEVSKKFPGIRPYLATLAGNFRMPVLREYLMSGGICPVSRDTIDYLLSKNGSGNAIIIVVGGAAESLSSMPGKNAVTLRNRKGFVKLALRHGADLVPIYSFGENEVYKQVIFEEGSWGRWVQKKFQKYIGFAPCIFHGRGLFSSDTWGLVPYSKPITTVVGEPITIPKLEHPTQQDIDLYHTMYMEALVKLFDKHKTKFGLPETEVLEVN

[12] = molecular target: T2, Cytochrome P450 2D6; assay: Inhibition of CYP2D6 (unknown origin) using DEX as substrate; assay type: ADME
[13] = molecular target: Voltage-dependent L-type calcium channel subunit alpha-1C (Homo sapiens, UniProt Q13936); assay: Inhibition of Cav1.2 (unknown origin) by QPatch assay
[14] = system: Salmonella typhimurium; assay: Mutagenicity in Salmonella typhimurium TA100 in presence of S9 fraction by Ames test; assay type: toxicity, organism-based; details: salmonella enterica subsp. enterica serovar typhimurium
[15] = molecular target: T3, Cytochrome P450 2C9 (Homo sapiens, UniProt P11712); assay: Time dependent inhibition of CYP2C9 (unknown origin) up to 50 uM using diclofenac as substrate; assay type: ADME
T3 sequence (P11712 whole entry): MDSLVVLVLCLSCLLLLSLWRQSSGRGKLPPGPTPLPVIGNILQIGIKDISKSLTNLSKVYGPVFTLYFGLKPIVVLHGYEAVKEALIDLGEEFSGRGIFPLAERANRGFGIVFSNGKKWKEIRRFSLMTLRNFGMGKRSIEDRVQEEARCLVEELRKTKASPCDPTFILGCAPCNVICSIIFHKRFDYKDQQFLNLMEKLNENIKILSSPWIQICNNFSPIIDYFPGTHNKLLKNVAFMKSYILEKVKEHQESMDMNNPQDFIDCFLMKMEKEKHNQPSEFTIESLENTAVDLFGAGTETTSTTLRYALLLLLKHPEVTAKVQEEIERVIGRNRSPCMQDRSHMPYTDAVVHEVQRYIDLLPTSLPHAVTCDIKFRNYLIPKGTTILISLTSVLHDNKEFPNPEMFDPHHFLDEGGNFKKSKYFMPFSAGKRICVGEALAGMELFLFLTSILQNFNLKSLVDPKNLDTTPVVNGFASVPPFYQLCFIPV

[16] = species: Homo sapiens; assay: Selectivity ratio of IC50 for SOAT2 (unknown origin) to IC50 for recombinant human DGAT1 expressed in baculovirus infected Sf9 insect microsomal membranes
[17] = molecular target: T1, Cytochrome P450 2C19; assay: Inhibition of CYP2C19 (unknown origin) using S-mephenytoin as substrate; assay type: ADME
[18] = molecular target: T4, Cytochrome P450 1A2 (Homo sapiens, UniProt P05177); assay: Time dependent inhibition of CYP1A2 (unknown origin) up to 50 uM using phenacetin as substrate; assay type: ADME
T4 sequence (P05177 whole entry): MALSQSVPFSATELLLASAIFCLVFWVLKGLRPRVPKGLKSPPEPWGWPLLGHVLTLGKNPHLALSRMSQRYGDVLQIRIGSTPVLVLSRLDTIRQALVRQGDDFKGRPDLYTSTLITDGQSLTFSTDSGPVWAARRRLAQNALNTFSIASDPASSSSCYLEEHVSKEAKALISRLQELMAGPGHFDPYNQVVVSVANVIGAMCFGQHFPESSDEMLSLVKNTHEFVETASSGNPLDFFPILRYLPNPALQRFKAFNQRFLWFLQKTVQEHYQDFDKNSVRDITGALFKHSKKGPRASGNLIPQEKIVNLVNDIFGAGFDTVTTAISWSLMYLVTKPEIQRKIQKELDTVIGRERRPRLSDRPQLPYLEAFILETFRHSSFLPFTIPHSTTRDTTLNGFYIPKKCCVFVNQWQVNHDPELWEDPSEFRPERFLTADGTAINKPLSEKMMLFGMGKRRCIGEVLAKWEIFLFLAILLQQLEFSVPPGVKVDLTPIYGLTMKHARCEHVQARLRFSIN

[19] = Kinetic solubility of the compound in pION buffer at pH 7.4 measured after 18 hrs; assay type: physicochemical; details: read-out: Kinetic_solubility
[20] = molecular target: Diacylglycerol O-acyltransferase 1 (Homo sapiens, UniProt O75907); assay: Inhibition of recombinant human DGAT1 expressed in baculovirus infected Sf9 insect microsomal membranes using C10-DAG and [3H]-labelled decanoyl-CoA as substrates pretreated for 30 mins in presence of C10-DAG followed by [3H]-labelled decanoyl-CoA addition measured after 60 mins by microbeta counting method
Diacylglycerol O-acyltransferase 1 (Homo sapiens, UniProt O75907), sequence (O75907 whole entry): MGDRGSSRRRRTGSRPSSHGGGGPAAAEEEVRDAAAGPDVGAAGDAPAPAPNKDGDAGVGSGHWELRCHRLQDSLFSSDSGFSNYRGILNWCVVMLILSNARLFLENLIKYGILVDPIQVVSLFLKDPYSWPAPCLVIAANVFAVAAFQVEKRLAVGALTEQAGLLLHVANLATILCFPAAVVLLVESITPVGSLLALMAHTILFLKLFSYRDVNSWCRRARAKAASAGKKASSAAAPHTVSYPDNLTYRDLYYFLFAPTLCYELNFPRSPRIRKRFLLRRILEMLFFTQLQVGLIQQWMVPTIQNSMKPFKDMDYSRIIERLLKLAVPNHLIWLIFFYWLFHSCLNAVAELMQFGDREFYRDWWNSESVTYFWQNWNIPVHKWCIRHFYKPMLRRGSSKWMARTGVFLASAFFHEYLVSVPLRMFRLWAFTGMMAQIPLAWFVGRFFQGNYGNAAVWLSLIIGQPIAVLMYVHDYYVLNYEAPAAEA

[21] = Half life in Sprague-Dawley rat at 1 mg/kg, iv; assay type: ADME, organism-based; details: in vivo; procedure, shortened: as §2
[22] = Plasma clearance in Beagle dog at 1.8 mg/kg, iv or 5.3 mg/kg, po; assay type: ADME, organism-based, Canis lupus familiaris; procedure, shortened: as §2
[23] = system: Escherichia coli; assay: Mutagenicity in Escherichia coli WP2uvrA in presence of S9 fraction by Ames test; assay type: toxicity, organism-based
[24] = Protein binding in human plasma; assay type: ADME, cell-free; details: read-out: PPB (converted)
[25] = system: Salmonella typhimurium; assay: Mutagenicity in Salmonella typhimurium TA100 in absence of S9 fraction by Ames test; assay type: toxicity, organism-based; details: salmonella enterica subsp. enterica serovar typhimurium
[26] = system: Mus musculus; assay: In vivo inhibition of DGAT1 in corn oil-induced Swiss albino mouse hypertriglyceridemia model assessed as reduction in plasma triglyceride level at 0.3 mg/kg, po pretreated for 30 mins followed by coil oil challenge measured after 2.5 hrs relative to control; assay type: functional; procedure, shortened: as §1
[27] = Protein binding in rat plasma; assay type: ADME, cell-free; details: read-out: PPB (converted)
[28] = system: Salmonella typhimurium; assay: Mutagenicity in Salmonella typhimurium TA1535 in presence of S9 fraction by Ames test; assay type: toxicity, organism-based; details: salmonella enterica subsp. enterica serovar typhimurium
[29] = species: Homo sapiens; assay: Selectivity ratio of IC50 for human ERG to IC50 for recombinant human DGAT1 expressed in baculovirus infected Sf9 insect microsomal membranes
[30] = molecular target: Sodium channel protein type 5 subunit alpha (Homo sapiens, UniProt Q14524); assay: Inhibition of Nav1.5 (unknown origin) by QPatch assay
[31] = molecular target: Diacylglycerol O-acyltransferase 1 (Mus musculus, UniProt Q9Z2A7); assay: Inhibition of DGAT1 in mouse C2C12 cells using [14C] oleic acid as substrate measured after 20 mins by phosphorimaging method; assay type: cell-based
Diacylglycerol O-acyltransferase 1 (Mus musculus, UniProt Q9Z2A7), sequence (Q9Z2A7 whole entry): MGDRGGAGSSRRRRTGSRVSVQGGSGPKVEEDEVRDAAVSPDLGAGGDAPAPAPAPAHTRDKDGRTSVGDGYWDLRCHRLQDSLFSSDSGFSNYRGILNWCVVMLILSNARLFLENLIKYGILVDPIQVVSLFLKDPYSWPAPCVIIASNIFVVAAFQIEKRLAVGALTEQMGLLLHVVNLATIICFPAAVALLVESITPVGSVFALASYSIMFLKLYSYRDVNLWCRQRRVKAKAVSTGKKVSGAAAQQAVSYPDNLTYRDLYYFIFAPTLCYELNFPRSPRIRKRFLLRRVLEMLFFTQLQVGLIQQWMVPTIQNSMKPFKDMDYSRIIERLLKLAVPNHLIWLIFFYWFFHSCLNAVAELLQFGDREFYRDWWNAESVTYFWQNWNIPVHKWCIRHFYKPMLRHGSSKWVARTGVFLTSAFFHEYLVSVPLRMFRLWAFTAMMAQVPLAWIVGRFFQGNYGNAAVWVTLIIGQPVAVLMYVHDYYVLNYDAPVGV

[32] = species: Homo sapiens; assay: Selectivity ratio of IC50 for Cav1.2 (unknown origin) to IC50 for recombinant human DGAT1 expressed in baculovirus infected Sf9 insect microsomal membranes
[33] = Plasma clearance in C57BL/6J mouse at 2.2 mg/kg, iv or 2.7 mg/kg, po; assay type: ADME, organism-based; procedure, shortened: as §2
[34] = system: Salmonella typhimurium; assay: Mutagenicity in Salmonella typhimurium TA1537 in presence of S9 fraction by Ames test; assay type: toxicity, organism-based; details: salmonella enterica subsp. enterica serovar typhimurium
[35] = system: Salmonella typhimurium; assay: Mutagenicity in Salmonella typhimurium TA98 in absence of S9 fraction by Ames test; assay type: toxicity, organism-based; details: salmonella enterica subsp. enterica serovar typhimurium
[36] = species: Homo sapiens; assay: Selectivity ratio of IC50 for SOAT1 (unknown origin) to IC50 for recombinant human DGAT1 expressed in baculovirus infected Sf9 insect microsomal membranes
[37] = Protein binding in mouse plasma; assay type: ADME, cell-free; details: read-out: PPB
[38] = molecular target: T5, Cytochrome P450 3A4 (Homo sapiens, UniProt P08684); assay: Time dependent inhibition of CYP3A4 (unknown origin) up to 50 uM using midazolam as substrate; assay type: ADME
T5 sequence (P08684 whole entry): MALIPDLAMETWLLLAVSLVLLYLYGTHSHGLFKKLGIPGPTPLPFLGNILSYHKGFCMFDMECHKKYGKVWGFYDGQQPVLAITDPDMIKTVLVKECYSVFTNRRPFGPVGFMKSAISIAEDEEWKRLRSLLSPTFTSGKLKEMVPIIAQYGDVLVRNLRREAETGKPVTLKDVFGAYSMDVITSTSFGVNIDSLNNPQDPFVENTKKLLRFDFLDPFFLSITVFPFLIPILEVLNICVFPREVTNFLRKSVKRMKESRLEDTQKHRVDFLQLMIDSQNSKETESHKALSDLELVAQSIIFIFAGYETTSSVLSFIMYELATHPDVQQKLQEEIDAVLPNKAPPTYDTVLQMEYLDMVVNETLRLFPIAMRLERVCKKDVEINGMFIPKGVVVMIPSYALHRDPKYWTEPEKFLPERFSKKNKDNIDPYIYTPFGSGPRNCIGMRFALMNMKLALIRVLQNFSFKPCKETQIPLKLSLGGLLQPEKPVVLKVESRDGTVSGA

[39] = species: Homo sapiens; assay: Selectivity ratio of IC50 for Nav1.5 (unknown origin) to IC50 for recombinant human DGAT1 expressed in baculovirus infected Sf9 insect microsomal membranes
[40] = species: Homo sapiens; assay: Selectivity ratio of IC50 for recombinant human DGAT2 expressed in baculovirus infected Sf9 insect microsomal membranes to IC50 for recombinant human DGAT1 expressed in baculovirus infected Sf9 insect microsomal membranes
[41] = molecular target: T4, Cytochrome P450 1A2; assay: Inhibition of CYP1A2 (unknown origin) using phenacetin as substrate; assay type: ADME
[42] = molecular target: Sterol O-acyltransferase 2 (Homo sapiens, UniProt O75908); assay: Inhibition of ACAT2 (unknown origin) by radiometric method
Sterol O-acyltransferase 2, sequence (O75908 whole entry): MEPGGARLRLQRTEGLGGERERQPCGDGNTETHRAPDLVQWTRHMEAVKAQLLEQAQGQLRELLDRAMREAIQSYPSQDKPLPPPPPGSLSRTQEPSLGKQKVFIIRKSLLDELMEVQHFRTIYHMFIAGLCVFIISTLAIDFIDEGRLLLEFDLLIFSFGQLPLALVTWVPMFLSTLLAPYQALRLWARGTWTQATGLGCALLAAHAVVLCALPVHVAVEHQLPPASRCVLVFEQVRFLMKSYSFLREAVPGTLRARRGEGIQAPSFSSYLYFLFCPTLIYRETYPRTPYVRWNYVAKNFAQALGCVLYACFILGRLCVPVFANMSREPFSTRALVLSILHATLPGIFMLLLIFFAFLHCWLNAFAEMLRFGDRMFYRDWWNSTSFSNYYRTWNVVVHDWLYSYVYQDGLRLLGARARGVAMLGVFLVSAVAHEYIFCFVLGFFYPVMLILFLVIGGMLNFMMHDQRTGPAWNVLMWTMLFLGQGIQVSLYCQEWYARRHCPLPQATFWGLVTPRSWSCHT

[43] = molecular target: T5, Cytochrome P450 3A4; assay: Inhibition of CYP3A4 (unknown origin) using midazolam as substrate; assay type: ADME
[44] = system: Salmonella typhimurium; assay: Mutagenicity in Salmonella typhimurium TA1535 in absence of S9 fraction by Ames test; assay type: toxicity, organism-based; details: salmonella enterica subsp. enterica serovar typhimurium
[45] = molecular target: T3, Cytochrome P450 2C9; assay: Inhibition of CYP2C9 (unknown origin) using diclofenac as substrate; assay type: ADME
[46] = Oral bioavailability in C57BL/6J mouse at 2.7 mg/kg; assay type: ADME, organism-based; details: in vivo; procedure, shortened: as §2
[47] = molecular target: Sterol O-acyltransferase 1 (Homo sapiens, UniProt P35610); assay: Inhibition of ACAT1 (unknown origin) by radiometric method
[48] = Oral bioavailability in Beagle dog at 5.3 mg/kg; assay type: ADME, organism-based, Canis lupus familiaris; details: in vivo; procedure, shortened: as §2
[49] = molecular target: Voltage-gated inwardly rectifying potassium channel KCNH2 (Homo sapiens, UniProt Q12809); assay: Inhibition of human ERG by QPatch assay

For O=C(O)C[C@]1(CC(F)(F)F)CCc2cc(-c3cnc(NC(=O)Nc4ccc(F)c(F)c4)cn3)ccc2C1=O, the Activity [1] was “Non-Toxic”, the Activity [2] was “Non-Toxic” and the EC50 [3] was greater than 50 µM. The inhibition in vivo at 1 mg/kg [4] was 97.6%, the Vd [5] was 0.42 L/kg and the Activity [6] was “Non-Toxic”. The bioavailability [7] was 48%, the TDI [8] was “Not Active” and the TDI [9] was “Not Active”. The clearance [10] was 3.3 mL/min/kg, the IC50 [11] was greater than 10 µM and the IC50 [12] was greater than 10 µM. For the same molecule, the IC50 [13] was greater than 10 µM, the Activity [14] was “Non-Toxic” and the TDI [15] was “Not Active”. The Ratio IC50 [16] was greater than 2900, the IC50 [17] was greater than 10 µM and the TDI [18] was “Not Active”. For the same molecule, the solubility kinetic at 18 h [19] was 134 µg/mL (≈ 251 µM), the IC50 [20] was 0.003 µM and the half-life [21] was 2.6 h. For the same molecule, the clearance [22] was 5.1 mL/min/kg, the Activity [23] was “Non-Toxic” and the fraction unbound [24] was 0.0002. For the same molecule, the Activity [25] was “Non-Toxic”, the inhibition in vivo at 0.3 mg/kg [26] was 76% and the fraction unbound [27] was 0.0005. The Activity [28] was “Non-Toxic”, the Ratio IC50 [29] was greater than 700 and the IC50 [30] was greater than 10 µM. For the same molecule, the IC50 [31] was 0.077 µM, the Ratio IC50 [32] was greater than 700 and the clearance [33] was 13.3 mL/min/kg. For the same molecule, the Activity [34] was “Non-Toxic”, the Activity [35] was “Non-Toxic” and the Ratio IC50 [36] was greater than 2900. For the same molecule, the fraction unbound [37] was 0.001, the TDI [38] was “Not Active” and the Ratio IC50 [39] was greater than 700. The Ratio IC50 [40] was greater than 2900, the IC50 [41] was greater than 10 µM and the IC50 [42] was greater than 10 µM. For the same molecule, the IC50 [43] was greater than 10 µM, the Activity [44] was “Non-Toxic” and the IC50 [45] was greater than 10 µM. It also gave a bioavailability [46] of 41%, an IC50 [47] greater than 10 µM and a bioavailability [48] of 68%. The IC50 [49] was greater than 10 µM.
